Measured values reported in ChEMBL document CHEMBL5038571, “Design and Synthesis of EZH2-Based PROTACs to Degrade the PRC2 Complex for Targeting the Noncatalytic Activity of EZH2” (J Med Chem, 2021).
Activity calls are given as the source filed them. No cut-off for these calls is given here.

Experiments:
[1] = target: T1, Protein cereblon/Histone-lysine N-methyltransferase EZH2 (Homo sapiens) (UniProt Q15910+Q96SW2); test: PROTAC activity at CRBN E3 ligase/EZH2 in PRC2 complex in human WSUDLCL2 cells assessed as reduction in H3K27me3 level at 10 uM incubated for 48 hrs by Western blot analysis; assay type: cell-based
[2] = target: T1, Protein cereblon/Histone-lysine N-methyltransferase EZH2 (Homo sapiens); test: PROTAC activity at CRBN E3 ligase/EZH2 in PRC2 complex in human WSUDLCL2 cells assessed as induction of RbAp48 degradation by measuring reduction in RbAp48 protein level at 1 uM measured after 48 to 72 hrs by Western blot analysis; assay type: cell-based; conditions: time 48-72 hrs
[3] = target: T1, Protein cereblon/Histone-lysine N-methyltransferase EZH2 (Homo sapiens); test: PROTAC activity at CRBN E3 ligase/EZH2 in PRC2 complex in human LNCaP cells assessed as induction of EED degradation by measuring reduction in EED protein level at 1 uM incubated for 48 hrs by Western blot analysis; assay type: cell-based
Procedure, shortened: (§1)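 Cancer cell lines exposed to 1 μM compound for 48 h. Lysates immunoblotted (SDS-PAGE, nitrocellulose, 5% milk block, primary antibody overnight at 4 °C) for EZH2, SUZ12, EED, RbAp48 and H3K27me3. Bands quantified by densitometry and normalized to GAPDH.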

[4] = target: T1, Protein cereblon/Histone-lysine N-methyltransferase EZH2 (Homo sapiens); test: PROTAC activity at CRBN E3 ligase/EZH2 in PRC2 complex in human A2780 cells assessed as induction of EED degradation by measuring reduction in EED protein level at 1 uM incubated for 48 hrs by Western blot analysis; assay type: cell-based; procedure, shortened: as §1
[5] = target: T1, Protein cereblon/Histone-lysine N-methyltransferase EZH2 (Homo sapiens); test: PROTAC activity at CRBN E3 ligase/EZH2 in PRC2 complex in human SK-OV-3 cells assessed as induction of EED degradation by measuring reduction in EED protein level at 1 uM incubated for 48 hrs by Western blot analysis; assay type: cell-based
Procedure, shortened: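 Cells cultured in DMEM or RPMI 1640 with 10% FBS and 1% penicillin-streptomycin, 37 °C, 5% CO2; exposed to 1 μM compound for 48 h. Lysates run on SDS-PAGE and transferred to nitrocellulose. Blocked 2 h in 5% skim milk, primary antibody overnight at 4 °C, then secondary antibody. Chemiluminescent detection of PRC2 subunits and H3K27me3.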

[6] = target: T1, Protein cereblon/Histone-lysine N-methyltransferase EZH2 (Homo sapiens); test: PROTAC activity at CRBN E3 ligase/EZH2 in PRC2 complex in human WSUDLCL2 cells assessed as downregulation of SUZ12 expression at 1 uM pretreated with GSK126 for 4 hrs followed by compound addition and measured after 48 hrs by Western blot analysis; assay type: cell-based
Procedure, shortened: (§2)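 WSU-DLCL-2 cells pretreated 4 h with the named inhibitor, then compound added and incubated a further 48 h. EZH2, SUZ12, EED and RbAp48 measured by western blot (nitrocellulose transfer, skim-milk block, primary antibody overnight at 4 °C, chemiluminescent detection).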

[7] = target: T1, Protein cereblon/Histone-lysine N-methyltransferase EZH2 (Homo sapiens); test: PROTAC activity at CRBN E3 ligase/EZH2 in PRC2 complex in human WSUDLCL2 cells assessed as downregulation of EED expression at 1 uM pretreated with GSK126 for 4 hrs followed by compound addition and measured after 48 hrs by Western blot analysis; assay type: cell-based; procedure, shortened: as §2
[8] = target: T1, Protein cereblon/Histone-lysine N-methyltransferase EZH2 (Homo sapiens); test: PROTAC activity at CRBN E3 ligase/EZH2 in PRC2 complex in human WSUDLCL2 cells assessed as downregulation of RbAp48 expression at 1 uM pretreated with EED226 for 4 hrs followed by compound addition and measured after 48 hrs by Western blot analysis; assay type: cell-based; procedure, shortened: as §2
[9] = target: T1, Protein cereblon/Histone-lysine N-methyltransferase EZH2 (Homo sapiens); test: PROTAC activity at CRBN E3 ligase/EZH2 in PRC2 complex in human WSUDLCL2 cells assessed as increase in EED ubiquitination at 1 uM measured after 48 hrs by co-immunoprecipitation assay; assay type: cell-based
Procedure, shortened: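 WSU-DLCL-2 cells treated with 1 μM compound for 48 h and lysed in RIPA buffer. Lysates incubated with antibodies overnight at 4 °C, then 3 h with Protein G agarose beads at 4 °C. Proteins eluted in IP buffer and ubiquitination of the target probed by immunoblot.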

WSUDLCL2 = test: Upregulation of CDKN2A mRNA expression in human WSUDLCL2 cells at 1 uM incubated for 48 hrs by qRT-PCR analysis; assay type: functional, cell-based
Procedure, shortened: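 WSU-DLCL-2 or Pfeiffer cells treated 48 h. Trizol RNA extraction, reverse transcription, SYBR qPCR (95 °C 30 s; 40 cycles of 95 °C 6 s, 60 °C 20 s). mRNA normalized to DMSO-treated cells; mean ± SD of three independent experiments, t-test.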

NCI-H1299 = test: Downregulation of CEP76 mRNA expression in human NCI-H1299 cells at 10 uM incubated for 48 hrs by qRT-PCR analysis; assay type: functional, cell-based
Procedure, shortened: (§3)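 Cells treated 48 h. Total RNA extracted with Trizol, reverse-transcribed, and SYBR RT-qPCR run: 95 °C 30 s, then 40 cycles of 95 °C 6 s and 60 °C 20 s. mRNA normalized to the DMSO-treated group. Mean SD of three independent experiments, t-test versus DMSO.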

MDA-MB-468 [10] = test: Downregulation of ARL6IP mRNA expression in human MDA-MB-468 cells at 10 uM incubated for 48 hrs by qRT-PCR analysis; assay type: functional, cell-based; procedure, shortened: as §3
MDA-MB-468 [11] = test: Downregulation of CHEK1 mRNA expression in human MDA-MB-468 cells at 10 uM incubated for 48 hrs by qRT-PCR analysis; assay type: functional, cell-based; procedure, shortened: as §3
Pfeiffer = test: Antiproliferative activity against human Pfeiffer cells harboring EZH2-A677G mutant assessed as inhibition of cell growth incubated for 3 to 7 days by optical microscopic analysis (Rvb= 0.49 uM); assay type: functional, cell-based
[12] = target: T1, Protein cereblon/Histone-lysine N-methyltransferase EZH2 (Homo sapiens); test: PROTAC activity at CRBN E3 ligase/EZH2 in PRC2 complex in human WSUDLCL2 cells assessed as downregulation of SUZ12 expression at 1 uM pretreated with lenalidomide for 4 hrs followed by compound addition and measured after 48 hrs by Western blot analysis; assay type: cell-based; procedure, shortened: as §2
[13] = target: T1, Protein cereblon/Histone-lysine N-methyltransferase EZH2 (Homo sapiens); test: PROTAC activity at CRBN E3 ligase/EZH2 in PRC2 complex in human WSUDLCL2 cells assessed as downregulation of SUZ12 expression at 1 uM pretreated with MLN4924 for 4 hrs followed by compound addition and measured after 48 hrs by Western blot analysis; assay type: cell-based; procedure, shortened: as §2
[14] = target: T1, Protein cereblon/Histone-lysine N-methyltransferase EZH2 (Homo sapiens); test: PROTAC activity at CRBN E3 ligase/EZH2 in PRC2 complex in human WSUDLCL2 cells assessed as downregulation of EED expression at 1 uM pretreated with MLN4924 for 4 hrs followed by compound addition and measured after 48 hrs by Western blot analysis; assay type: cell-based; procedure, shortened: as §2
[15] = target: T1, Protein cereblon/Histone-lysine N-methyltransferase EZH2 (Homo sapiens); test: PROTAC activity at CRBN E3 ligase/EZH2 in PRC2 complex in human WSUDLCL2 cells assessed as downregulation of SUZ12 expression at 1 uM pretreated with EPZ6438 for 4 hrs followed by compound addition and measured after 48 hrs by Western blot analysis; assay type: cell-based; procedure, shortened: as §2

T1 sequence (Q15910 whole entry, looked up): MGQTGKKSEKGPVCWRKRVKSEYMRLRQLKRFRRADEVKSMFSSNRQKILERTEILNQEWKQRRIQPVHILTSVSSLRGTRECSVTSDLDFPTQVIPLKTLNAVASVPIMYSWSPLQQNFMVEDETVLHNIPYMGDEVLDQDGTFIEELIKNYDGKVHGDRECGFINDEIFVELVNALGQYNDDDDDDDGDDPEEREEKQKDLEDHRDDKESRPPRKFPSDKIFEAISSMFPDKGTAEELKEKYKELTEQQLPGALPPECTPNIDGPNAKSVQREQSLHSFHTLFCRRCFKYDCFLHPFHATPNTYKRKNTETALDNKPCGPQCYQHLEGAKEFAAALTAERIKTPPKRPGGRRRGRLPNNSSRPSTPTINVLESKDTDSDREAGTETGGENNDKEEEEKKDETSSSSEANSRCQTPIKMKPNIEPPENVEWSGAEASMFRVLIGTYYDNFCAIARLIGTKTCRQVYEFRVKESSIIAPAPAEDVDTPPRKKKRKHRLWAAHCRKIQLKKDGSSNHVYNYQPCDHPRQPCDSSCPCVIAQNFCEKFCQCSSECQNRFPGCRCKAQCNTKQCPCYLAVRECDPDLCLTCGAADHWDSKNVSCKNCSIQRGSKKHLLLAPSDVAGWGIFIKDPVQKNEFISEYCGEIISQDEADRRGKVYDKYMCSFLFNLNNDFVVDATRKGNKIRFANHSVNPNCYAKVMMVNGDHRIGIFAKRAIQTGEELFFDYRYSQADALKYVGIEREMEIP
T1 sequence (Q96SW2 whole entry, looked up): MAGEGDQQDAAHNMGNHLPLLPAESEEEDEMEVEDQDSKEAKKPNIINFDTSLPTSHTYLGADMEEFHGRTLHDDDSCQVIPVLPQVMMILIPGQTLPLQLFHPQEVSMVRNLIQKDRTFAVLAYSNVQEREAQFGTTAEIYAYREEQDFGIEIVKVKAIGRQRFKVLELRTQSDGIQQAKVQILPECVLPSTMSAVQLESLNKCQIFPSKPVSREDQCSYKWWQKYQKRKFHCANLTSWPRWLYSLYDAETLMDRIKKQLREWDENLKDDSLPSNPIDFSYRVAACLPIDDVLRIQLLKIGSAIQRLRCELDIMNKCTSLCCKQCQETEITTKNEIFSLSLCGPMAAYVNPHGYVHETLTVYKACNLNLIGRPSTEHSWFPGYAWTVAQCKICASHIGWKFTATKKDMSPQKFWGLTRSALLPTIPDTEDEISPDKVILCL

Activity [1]: inactive
Activity [2]: Active
Activity [3]: Active
Activity [4]: Active
Activity [5]: Active
Activity [6]: inactive
Activity [7]: inactive
Activity [8]: Active
Activity [9]: Active
Activity [12]: inactive
Activity [13]: inactive
Activity [14]: inactive
Activity [15]: inactive
Structure (SMILES): CCN(c1cc(-c2ccc(CN3CCN(CCCCCCCOc4cccc5c4C(=O)N(C4CCC(=O)NC4=O)C5=O)CC3)cc2)cc(C(=O)NCc2c(C)cc(C)[nH]c2=O)c1C)C1CCOCC1 (stereo not drawn)
Activity (WSUDLCL2): inactive
Activity (NCI-H1299): Active
Activity (MDA-MB-468 [10]): Active
Activity (MDA-MB-468 [11]): Active
IC50 (Pfeiffer): 210 nM
